Test results reported in ChEMBL document CHEMBL3085648, “Enhancement of kinase selectivity in a potent class of arylamide FMS inhibitors” (Bioorg Med Chem Lett, 2013).
Calls of active or inactive are those of the source. No cut-off for these calls is given here.

What was measured:
[1] = target: T1, Macrophage colony-stimulating factor 1 receptor (Mus musculus, UniProt P09581); test: Inhibition of FMS in mouse BMDM cells; assay type: cell-based
T1 sequence (P09581 whole entry): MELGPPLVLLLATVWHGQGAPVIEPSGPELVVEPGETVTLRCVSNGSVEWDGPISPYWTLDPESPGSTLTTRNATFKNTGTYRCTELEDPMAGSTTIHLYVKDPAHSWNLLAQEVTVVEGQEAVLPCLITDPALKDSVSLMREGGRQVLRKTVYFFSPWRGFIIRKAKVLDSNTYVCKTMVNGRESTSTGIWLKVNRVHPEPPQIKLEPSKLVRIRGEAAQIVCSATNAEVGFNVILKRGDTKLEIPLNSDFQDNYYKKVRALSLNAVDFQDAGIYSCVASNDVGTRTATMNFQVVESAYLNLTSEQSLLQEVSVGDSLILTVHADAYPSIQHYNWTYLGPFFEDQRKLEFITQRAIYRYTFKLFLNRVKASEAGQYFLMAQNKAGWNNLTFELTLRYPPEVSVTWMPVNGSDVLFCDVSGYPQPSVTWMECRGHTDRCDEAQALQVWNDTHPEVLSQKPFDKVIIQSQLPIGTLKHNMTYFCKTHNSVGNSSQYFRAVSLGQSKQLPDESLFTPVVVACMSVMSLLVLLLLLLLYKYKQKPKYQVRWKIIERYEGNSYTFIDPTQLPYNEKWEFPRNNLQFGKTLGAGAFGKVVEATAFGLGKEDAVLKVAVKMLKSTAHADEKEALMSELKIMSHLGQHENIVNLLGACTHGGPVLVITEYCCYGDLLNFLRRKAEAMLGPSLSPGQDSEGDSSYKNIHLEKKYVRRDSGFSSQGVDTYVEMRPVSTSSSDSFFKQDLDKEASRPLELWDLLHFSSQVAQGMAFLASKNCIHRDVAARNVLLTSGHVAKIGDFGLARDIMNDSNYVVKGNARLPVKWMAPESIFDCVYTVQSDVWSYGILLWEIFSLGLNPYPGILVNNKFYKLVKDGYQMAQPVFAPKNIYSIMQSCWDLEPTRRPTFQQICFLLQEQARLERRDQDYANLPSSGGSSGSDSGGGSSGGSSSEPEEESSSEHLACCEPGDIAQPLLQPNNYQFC

[2] = Metabolic stability in human liver microsomes assessed as compound remaining after 10 mins; assay type: ADME; details: liver microsomes, read-out: Stability
Summary of the method: (§1)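 Compound was incubated with human, mouse or rat liver microsomal preparations. Stability is the percent of compound remaining after 10 min.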

[3] = Metabolic stability in mouse liver microsomes assessed as compound remaining after 10 mins; assay type: ADME, Microsome; details: for remaining at 10 min: liver microsomes, read-out: Stability; summary of the method: as §1
[4] = Metabolic stability in rat liver microsomes assessed as compound remaining after 10 mins; assay type: ADME; details: read-out: Stability; summary of the method: as §1
[5] = test system: Mus musculus; test: Inhibition of CSF-1-induced c-fos gene expression in mouse spleen at 40 mg/kg, po after 6 hrs; assay type: functional
Summary of the method: (§2)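 In the mouse pharmacodynamic model, compound was given orally. Spleen c-fos mRNA induced by an iv injection of CSF-1 was measured 6 or 8 h after dosing.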

[6] = test system: Rattus norvegicus; test: Antiinflammatory activity in chronic phase of po dosed Lewis rat arthritis model assessed as inhibition of SCW-induced ankle swelling administered as bid for 14 days; assay type: functional, organism-based
Summary of the method: (§3)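 Female Lewis rats (80–100 g) received streptococcal cell wall material ip on day 0. On day 5, rats with a distinct acute-phase joint swelling response were randomized (n = 7/group). Vehicle, 10 or 40 mg/kg was given orally bid from day 10 (start of chronic phase) for 14 days. Ankle and paw swelling were followed.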

[7] = test system: Rattus norvegicus; test: Antiinflammatory activity in chronic phase of Lewis rat arthritis model assessed as inhibition of SCW-induced ankle swelling at 10 to 40 mg/kg, po bid administered for 14 days; assay type: functional, organism-based; summary of the method: as §3
[8] = test system: Mus musculus; test: Inhibition of CSF-1-induced c-fos gene expression in mouse spleen at 30 mg/kg, po after 6 hrs; assay type: functional; summary of the method: as §2
[9] = target: Mast/stem cell growth factor receptor Kit (Homo sapiens, UniProt P10721); test: Inhibition of KIT (unknown origin)
[10] = test system: Rattus norvegicus; test: Toxicity in Sprague-Dawley rat assessed as blood reticulocyte level at 40 mg/kg, po bid after 4.5 days; assay type: organism-based; set-up: dose 40 mg/kg, route oral; details: in vivo, 108 h
Summary of the method: (§4)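 Female Sprague–Dawley rats (150–200 g) were dosed orally bid for 4 days with vehicle (n = 4) or 10–40 mg/kg (n = 3), as a solution at 6 ml/kg in 20% HPβCD. A final dose was given on day 5 and rats were sacrificed 2 h later. Plasma drug level, body weight versus vehicle controls and blood reticulocytes were assessed.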

[11] = test system: Rattus norvegicus; test: Toxicity in Sprague-Dawley rat assessed as body weight loss at 40 mg/kg, po bid after 4.5 days relative to vehicle-treated control; assay type: organism-based; set-up: dose 40 mg/kg, route oral; details: in vivo, 108 h; summary of the method: as §4
[12] = Plasma concentration in Sprague-Dawley rat at 10 mg/kg, po bid administered for 5 days measured 2 hrs post last dose; assay type: ADME, organism-based; set-up: dose 10 mg/kg, route oral; summary of the method: as §4
[13] = Plasma concentration in Sprague-Dawley rat at 40 mg/kg, po bid administered for 5 days measured 2 hrs post last dose; assay type: ADME, organism-based; set-up: dose 40 mg/kg, route oral; summary of the method: as §4
[14] = test system: Rattus norvegicus; test: Toxicity in Sprague-Dawley rat at 40 mg/kg, po bid after 4.5 days; assay type: organism-based; set-up: dose 40 mg/kg, route oral; details: in vivo, 108 h; summary of the method: as §4
[15] = test system: Mo7e; test: Selectivity ratio of IC50 for KIT in human Mo7e cells to IC50 for FMS in mouse BMDM cells; assay type: cell-based
Summary of the method: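 Cellular selectivity was calculated as Mo7e IC50 divided by BMDM IC50. Mo7e IC50 came from SCF-dependent proliferation of Mo7e leukemia cells. BMDM IC50 came from proliferation of murine bone marrow-derived macrophages.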

Chain of Mast/stem cell growth factor receptor Kit (P10721 whole entry): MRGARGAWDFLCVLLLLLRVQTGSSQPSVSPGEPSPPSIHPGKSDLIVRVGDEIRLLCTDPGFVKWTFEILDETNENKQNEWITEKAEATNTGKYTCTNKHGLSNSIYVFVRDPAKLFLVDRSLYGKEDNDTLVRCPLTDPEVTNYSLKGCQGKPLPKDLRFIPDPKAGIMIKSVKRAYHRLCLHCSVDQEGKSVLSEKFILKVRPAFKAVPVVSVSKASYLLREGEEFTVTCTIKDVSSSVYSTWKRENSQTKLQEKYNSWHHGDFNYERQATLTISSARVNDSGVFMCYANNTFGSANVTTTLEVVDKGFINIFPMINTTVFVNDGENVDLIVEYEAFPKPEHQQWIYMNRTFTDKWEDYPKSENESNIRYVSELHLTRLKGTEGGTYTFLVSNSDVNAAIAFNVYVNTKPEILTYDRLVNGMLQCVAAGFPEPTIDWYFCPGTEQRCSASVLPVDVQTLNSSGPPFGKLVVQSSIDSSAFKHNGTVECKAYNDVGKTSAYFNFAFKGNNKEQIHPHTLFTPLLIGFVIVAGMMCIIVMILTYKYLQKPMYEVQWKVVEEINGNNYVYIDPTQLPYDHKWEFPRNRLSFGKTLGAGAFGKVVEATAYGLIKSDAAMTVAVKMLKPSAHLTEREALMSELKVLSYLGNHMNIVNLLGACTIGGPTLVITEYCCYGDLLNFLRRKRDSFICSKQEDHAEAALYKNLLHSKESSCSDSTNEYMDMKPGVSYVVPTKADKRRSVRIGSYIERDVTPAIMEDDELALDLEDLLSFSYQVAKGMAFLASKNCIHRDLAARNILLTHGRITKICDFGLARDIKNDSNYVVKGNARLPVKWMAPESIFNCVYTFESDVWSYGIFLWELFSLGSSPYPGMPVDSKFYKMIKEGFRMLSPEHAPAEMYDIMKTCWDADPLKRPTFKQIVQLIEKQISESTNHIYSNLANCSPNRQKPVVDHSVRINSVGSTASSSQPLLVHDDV

SMILES | IC50 [1] [nM] | remaining at 10 min [2] [%] | remaining at 10 min [3] [%] | remaining at 10 min [4] [%] | further results
N#Cc1cnc(C(=O)Nc2ccc(CCS(=O)(=O)NN)cc2C2=CCCCC2)[nH]1 | 23 | – | – | – | –
N#Cc1cnc(C(=O)Nc2ccc(CCN3CCOCC3)cc2C2=CCCCC2)[nH]1 | 1.8 | 46 | 2 | – | –
N#Cc1c[nH]c(C(=O)Nc2ccc(CCC(=O)O)cc2C2=CCCCC2)n1 | – | 83 | – | 19 | –
CC1(C)CC=C(c2cc(C(C)(C)CO)ccc2NC(=O)c2nc(C#N)c[nH]2)CC1 | 33 | – | – | – | –
CN(C)CCOC(C)(C)c1ccc(NC(=O)c2ncc(C#N)[nH]2)c(C2=CCC(C)(C)CC2)c1 | – | 104 | – | 39 | –
CC1(C)CC=C(c2cc(CN3CCN(CCO)CC3)ccc2NC(=O)c2nc(C#N)c[nH]2)CC1 | – | 101 | 79 | 2 | –
CC1(C)CC=C(c2cc(C(C)(C)N3CCOCC3)ccc2NC(=O)c2nc(C#N)c[nH]2)CC1 | 17 | – | – | – | –
CC1(C)CC=C(c2cc(CCS(N)(=O)=O)ccc2NC(=O)c2nc(C#N)c[nH]2)CC1 | 86 | 109 | – | 5 | –
CN(CCS(C)(=O)=O)C(C)(C)c1ccc(NC(=O)c2nc(C#N)c[nH]2)c(C2=CCC(C)(C)CC2)c1 | 21 | – | – | – | –
CC1(C)CC=C(c2cc(C(C)(C)N3CCN(CCO)CC3)ccc2NC(=O)c2ncc(C#N)[nH]2)CC1 | – | – | – | – | inhibition in vivo at 40 mg/kg [5]: 78%; Activity [6]: Dose-dependent effect; Activity [7]: Active
CC1(C)CC=C(c2cc(C(N)=O)ccc2NC(=O)c2nc(C#N)c[nH]2)CC1 | 32 | – | – | – | –
N#Cc1c[nH]c(C(=O)Nc2ccc(CCS(N)(=O)=O)cc2C2=CCCCC2)n1 | 54 | – | – | – | –
CC(O)c1ccc(NC(=O)c2ncc(C#N)[nH]2)c(C2=CCC(C)(C)CC2)c1 (configuration not stated) | > 150 | – | – | – | –
CC1(C)CC=C(c2cc(C(C)(C)N3CCS(=O)(=O)CC3)ccc2NC(=O)c2nc(C#N)c[nH]2)CC1 | – | 112 | 84 | 98 | inhibition in vivo at 30 mg/kg [8]: 8%; IC50 [9]: 250 nM
N#Cc1cnc(C(=O)Nc2ccc(Cc3nnn[nH]3)cc2C2=CCCCC2)[nH]1 | > 300 | – | – | – | –
N#Cc1c[nH]c(C(=O)Nc2ccc(S(=O)(=O)N3CCOCC3)cc2C2=CCCCC2)n1 | 210 | – | – | – | –
CC1(C)CC=C(c2cc(C(C)(C)OCCN3CCOCC3)ccc2NC(=O)c2nc(C#N)c[nH]2)CC1 | – | 38 | 93 | 44 | IC50 [9]: 57 nM
CC(C)(O)Cc1ccc(NC(=O)c2nc(C#N)c[nH]2)c(C2=CCCCC2)c1 | 32 | 66 | 61 | 47 | –
CC1(C)CC=C(c2cc(CCN3CCOCC3)ccc2NC(=O)c2ncc(C#N)[nH]2)CC1 | – | 66 | 49 | – | –
COCCN1CCN(C(C)(C)c2ccc(NC(=O)c3nc(C#N)c[nH]3)c(C3=CCC(C)(C)CC3)c2)CC1 | – | 72 | 73 | 40 | IC50 [9]: 210 nM
CC1(C)CC=C(c2cc(C(C)(C)N3CCN(CCO)CC3)ccc2NC(=O)c2nc(C#N)c[nH]2)CC1 | – | 110 | 98 | 63 | Activity [10]: Non-toxic; Activity [11]: Non-toxic; concentration at 2 h [12]: 680 nM; concentration at 2 h [13]: 5160 nM; Activity [14]: Non-toxic
CC1(C)CC=C(c2cc(C(C)(C)NCCN3CCOCC3)ccc2NC(=O)c2nc(C#N)c[nH]2)CC1 | 5.8 | 82 | 62 | 90 | inhibition in vivo at 30 mg/kg [8]: 14%; IC50 [9]: 92 nM
CC1(C)CC=C(c2cc(S(C)(=O)=O)ccc2NC(=O)c2nc(C#N)c[nH]2)CC1 | 59 | – | – | – | –

SMILES | IC50 [1] [nM] | remaining at 10 min [2] [%] | remaining at 10 min [3] [%] | remaining at 10 min [4] [%] | further results
COCCN(C)C(C)(C)c1ccc(NC(=O)c2nc(C#N)c[nH]2)c(C2=CCC(C)(C)CC2)c1 | – | 11 | – | 13 | –
N#Cc1cnc(C(=O)Nc2ccc(S(N)(=O)=O)cc2C2=CCCCC2)[nH]1 | > 150 | – | – | – | –
N#Cc1c[nH]c(C(=O)Nc2ccc(CCS(=O)(=O)N3CCOCC3)cc2C2=CCCCC2)n1 | – | 118 | 93 | 4 | –
CN(C)C(=O)c1ccc(NC(=O)c2nc(C#N)c[nH]2)c(C2=CCC(C)(C)CC2)c1 | 130 | – | – | – | –
CC1(C)CC=C(c2cc(C(C)(C)OCCN3CCCC3)ccc2NC(=O)c2nc(C#N)c[nH]2)CC1 | – | – | – | – | IC50 [9]: 25 nM
N#Cc1cnc(C(=O)Nc2ccc(CCO)cc2C2=CCCCC2)[nH]1 | 40 | 7 | 3 | 3 | –
CC1(C)CC=C(c2cc(C(C)(C)NCCS(C)(=O)=O)ccc2NC(=O)c2nc(C#N)c[nH]2)CC1 | – | 93 | 62 | 28 | –
CC1(C)CC=C(c2cc(CCS(=O)(=O)NN)ccc2NC(=O)c2nc(C#N)c[nH]2)CC1 | 21 | – | – | – | –
CC1(C)CC=C(c2cc(C(=O)O)ccc2NC(=O)c2nc(C#N)c[nH]2)CC1 | > 300 | – | – | – | –
CC1(C)CC=C(c2cc(CC(=O)NCCCO)ccc2NC(=O)c2ncc(C#N)[nH]2)CC1 | > 100 | – | – | – | –
CC1(C)CC=C(c2cc(C(C)(C)NCCO)ccc2NC(=O)c2nc(C#N)c[nH]2)CC1 | 7.8 | – | – | – | Ratio IC50 [15]: 32
N#Cc1cnc(C(=O)Nc2ccc(CN3CCOCC3)cc2C2=CCCCC2)[nH]1 | 20 | 71 | 5 | – | –
CC1(C)CC=C(c2cc(CCO)ccc2NC(=O)c2ncc(C#N)[nH]2)CC1 | 18 | 74 | 41 | – | –
COCCNC(C)(C)c1ccc(NC(=O)c2nc(C#N)c[nH]2)c(C2=CCC(C)(C)CC2)c1 | – | 79 | 50 | 78 | IC50 [9]: 42 nM
N#Cc1c[nH]c(C(=O)Nc2ccc(C(N)=O)cc2C2=CCCCC2)n1 | 34 | – | – | – | –
CN1CCN(C(C)(C)c2ccc(NC(=O)c3ncc(C#N)[nH]3)c(C3=CCC(C)(C)CC3)c2)CC1 | – | 103 | 110 | 16 | inhibition in vivo at 40 mg/kg [5]: 0%
CC1(C)CC=C(c2cc(Cc3nnn[nH]3)ccc2NC(=O)c2ncc(C#N)[nH]2)CC1 | > 100 | – | – | – | –
CC1(C)CC=C(c2cc(-c3nnn[nH]3)ccc2NC(=O)c2ncc(C#N)[nH]2)CC1 | > 300 | – | – | – | –
CN(C)CC(=O)N1CCC(c2ccc(NC(=O)c3nc(C#N)c[nH]3)c(C3=CCCCC3)c2)CC1 | – | – | – | 77 | Ratio IC50 [15]: 15
CC1(C)CC=C(c2cc(S(N)(=O)=O)ccc2NC(=O)c2nc(C#N)c[nH]2)CC1 | > 150 | – | – | – | –
CC1(C)CC=C(c2cc(C(C)(C)O)ccc2NC(=O)c2nc(C#N)c[nH]2)CC1 | 25 | 110 | – | 96 | Stability ([3]; microsomes, 10 min): 124%
CCN1CCN(C(C)(C)c2ccc(NC(=O)c3nc(C#N)c[nH]3)c(C3=CCC(C)(C)CC3)c2)CC1 | – | 108 | 84 | 32 | IC50 [9]: 50 nM
